The record followed here is ChEMBL document CHEMBL5705897, “Characterization of WZ4003 and HTH-01-015 as selective inhibitors of the LKB1-tumour-suppressor-activated NUAK kinases” (Biochem J, 2014).

The source made the active and inactive calls. The rule behind the calls is not given here.

For one experiment, the system named is MEF. Description: Inhibition of cell migration in NUAK1+/+ MEF cells at 10 uM pre incubated for 1 hr followed by overnight incubation and measured after 15 to 20 hrs by microscopic based wound healing assay. In kind it is functional. Particulars: Mus musculus. Put shortly:
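Wound healing: equal MEF numbers loaded into both chambers of inserts with a 500 μm gap, inhibitor (10 μM) added 1 h before; after overnight at 37 °C, 5% CO2 insert removed and gap closure filmed by time-lapse microscopy every 2 min over 15–20 h; triplicate.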

Experiment [1] has as its target MAP kinase-activated protein kinase 2 (Homo sapiens) (UniProt P49137). Description: Inhibition of recombinant human N-terminal GST/C-terminal Myc-tagged MAPKAPK2 (46 to 400 residues) expressed in Escherichia coli assessed as remaining activity at 1 uM using KKLNRTLSVA as substrate incubated for 30 mins in presence of [gamma-33P]ATP by filter binding method relative to control. Put shortly:
(§1)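 Screened at the International Centre for Protein Kinase Profiling against a 140-kinase panel, with inhibitor at 0.1 or 1 μM; activity expressed as percentage of DMSO control reactions, mean of triplicate reactions.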

In experiment [2] the target is Mitogen-activated protein kinase kinase kinase kinase 2 (Homo sapiens) (UniProt Q12851). Description: Inhibition of recombinant human N-terminal His6-tagged GCK (2 to 812 residues) expressed in baculovirus infected Sf21 cells assessed as remaining activity at 1 uM using MBP as substrate incubated for 30 mins in presence of [gamma-33P]ATP by filter binding method relative to control. Put shortly: as §1

The target in experiment [3] is Mitogen-activated protein kinase 13 (Homo sapiens) (UniProt O15264). Briefly: Inhibition of recombinant human GST-tagged P38delta (1 to 365 residues) expressed in Escherichia coli assessed as remaining activity at 1 uM using MBP as substrate incubated for 30 mins in presence of [gamma-33P]ATP by filter binding method relative to control. Put shortly: as §1
The target of experiment [4] is Testis-specific serine/threonine-protein kinase 1 (Homo sapiens) (UniProt Q9BXA7). Description: Inhibition of recombinant human N-terminal GST-tagged TSSK1 (1 to 367 residues) expressed in Escherichia coli assessed as remaining activity at 1 uM using KKKVSRSGLYRSPSMPENLNRPR as substrate incubated for 30 mins in presence of [gamma-33P]ATP by filter binding method relative to control. Put shortly:
as §1

For experiment [5], the target named is Serine/threonine-protein kinase TBK1 (Homo sapiens) (UniProt Q9UHD2). Description: Inhibition of recombinant human N-terminal GST-tagged TBK1 (1 to 729 residues) expressed in baculovirus infected Sf21 cells assessed as remaining activity at 1 uM using KKKKERLLDDRHDSGLDSMKDEE as substrate incubated for 30 mins in presence of [gamma-33P]ATP by filter binding method relative to control. Summed up: as §1
Serine/threonine-protein kinase TBK1 (Homo sapiens), sequence (Q9UHD2 whole entry, the tested form may be a part): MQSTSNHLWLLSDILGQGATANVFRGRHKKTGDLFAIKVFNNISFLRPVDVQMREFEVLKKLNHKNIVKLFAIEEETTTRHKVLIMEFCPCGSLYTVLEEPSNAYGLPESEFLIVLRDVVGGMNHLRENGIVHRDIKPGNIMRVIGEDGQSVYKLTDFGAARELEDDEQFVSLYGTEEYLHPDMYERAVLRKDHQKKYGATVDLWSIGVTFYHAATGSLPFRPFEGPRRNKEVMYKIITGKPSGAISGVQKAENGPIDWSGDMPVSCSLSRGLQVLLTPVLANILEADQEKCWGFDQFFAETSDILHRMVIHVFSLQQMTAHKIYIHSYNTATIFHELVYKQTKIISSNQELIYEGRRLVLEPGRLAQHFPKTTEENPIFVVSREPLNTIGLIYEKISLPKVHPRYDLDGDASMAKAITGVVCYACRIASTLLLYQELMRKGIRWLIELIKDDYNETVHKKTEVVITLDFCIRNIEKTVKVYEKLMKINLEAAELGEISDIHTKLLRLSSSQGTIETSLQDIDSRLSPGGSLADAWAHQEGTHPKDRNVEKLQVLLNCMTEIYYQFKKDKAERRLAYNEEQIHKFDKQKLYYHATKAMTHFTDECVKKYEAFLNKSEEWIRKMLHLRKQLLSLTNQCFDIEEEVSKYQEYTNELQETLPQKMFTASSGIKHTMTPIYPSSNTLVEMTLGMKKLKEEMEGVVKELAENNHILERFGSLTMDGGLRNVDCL

Mitogen-activated protein kinase kinase kinase kinase 2 (Homo sapiens), sequence (Q12851 whole entry, the tested form may be a part): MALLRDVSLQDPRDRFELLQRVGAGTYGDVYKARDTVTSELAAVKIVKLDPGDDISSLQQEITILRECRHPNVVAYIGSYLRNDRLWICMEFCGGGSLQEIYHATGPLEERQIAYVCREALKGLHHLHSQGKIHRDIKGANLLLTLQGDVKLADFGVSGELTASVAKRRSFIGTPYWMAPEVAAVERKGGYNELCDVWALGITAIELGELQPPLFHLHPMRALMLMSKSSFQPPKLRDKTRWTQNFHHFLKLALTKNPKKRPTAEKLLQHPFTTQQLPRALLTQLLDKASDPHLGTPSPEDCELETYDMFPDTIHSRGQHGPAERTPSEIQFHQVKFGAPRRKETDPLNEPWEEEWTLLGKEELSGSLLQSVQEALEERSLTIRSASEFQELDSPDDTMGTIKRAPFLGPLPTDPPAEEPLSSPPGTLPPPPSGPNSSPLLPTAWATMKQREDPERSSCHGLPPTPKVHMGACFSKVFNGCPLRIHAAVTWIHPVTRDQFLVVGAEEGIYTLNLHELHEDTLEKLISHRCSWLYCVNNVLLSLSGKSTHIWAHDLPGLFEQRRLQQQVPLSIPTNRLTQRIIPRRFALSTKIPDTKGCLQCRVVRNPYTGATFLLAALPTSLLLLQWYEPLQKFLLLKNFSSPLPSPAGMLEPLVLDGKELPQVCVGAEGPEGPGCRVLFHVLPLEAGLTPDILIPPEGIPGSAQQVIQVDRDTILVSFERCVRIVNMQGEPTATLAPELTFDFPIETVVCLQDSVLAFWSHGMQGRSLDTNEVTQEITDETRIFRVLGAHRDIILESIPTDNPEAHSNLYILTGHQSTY
Testis-specific serine/threonine-protein kinase 1 (Homo sapiens), sequence (Q9BXA7 whole entry, the tested form may be a part): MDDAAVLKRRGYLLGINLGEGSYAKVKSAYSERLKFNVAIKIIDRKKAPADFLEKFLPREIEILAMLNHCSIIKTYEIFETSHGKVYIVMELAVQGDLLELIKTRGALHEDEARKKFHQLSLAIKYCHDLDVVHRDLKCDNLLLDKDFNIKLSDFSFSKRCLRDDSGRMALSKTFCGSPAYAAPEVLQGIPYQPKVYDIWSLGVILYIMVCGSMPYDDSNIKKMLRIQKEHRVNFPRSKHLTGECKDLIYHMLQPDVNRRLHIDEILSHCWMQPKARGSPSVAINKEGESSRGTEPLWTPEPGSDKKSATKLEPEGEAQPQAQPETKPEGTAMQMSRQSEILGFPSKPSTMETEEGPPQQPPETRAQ
Mitogen-activated protein kinase 13 (Homo sapiens), sequence (O15264 whole entry, the tested form may be a part): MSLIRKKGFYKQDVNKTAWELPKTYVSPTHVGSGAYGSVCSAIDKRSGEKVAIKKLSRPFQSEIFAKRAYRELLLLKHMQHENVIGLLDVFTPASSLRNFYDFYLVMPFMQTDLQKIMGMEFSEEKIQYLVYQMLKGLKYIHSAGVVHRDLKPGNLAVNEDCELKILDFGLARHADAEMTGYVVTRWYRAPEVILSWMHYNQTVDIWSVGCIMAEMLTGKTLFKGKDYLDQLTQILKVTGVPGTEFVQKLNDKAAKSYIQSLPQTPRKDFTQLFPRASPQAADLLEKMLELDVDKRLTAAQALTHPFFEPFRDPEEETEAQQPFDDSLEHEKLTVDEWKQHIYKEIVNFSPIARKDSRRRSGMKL
MAP kinase-activated protein kinase 2 (Homo sapiens), sequence (P49137 whole entry, looked up, the tested form may be a part): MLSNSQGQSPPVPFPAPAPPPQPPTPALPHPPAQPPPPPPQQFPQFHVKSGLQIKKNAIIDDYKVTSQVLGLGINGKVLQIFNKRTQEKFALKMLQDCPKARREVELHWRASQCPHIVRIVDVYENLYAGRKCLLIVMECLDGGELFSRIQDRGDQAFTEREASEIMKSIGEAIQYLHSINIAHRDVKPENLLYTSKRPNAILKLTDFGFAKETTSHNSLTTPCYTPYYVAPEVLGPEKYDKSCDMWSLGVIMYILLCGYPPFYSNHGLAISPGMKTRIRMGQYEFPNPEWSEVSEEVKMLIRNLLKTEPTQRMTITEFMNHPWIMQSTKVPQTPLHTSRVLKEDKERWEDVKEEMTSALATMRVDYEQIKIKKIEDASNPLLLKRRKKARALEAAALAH

Turning to `CCC(=O)Nc1cccc(Oc2nc(Nc3ccc(N4CCN(C)CC4)cc3OC)ncc2Cl)c1`, in the experiment on MEF, the inhibition result is “Active”. Also, the Activity in experiment [1] is 82%; in experiment [2], 96%; in experiment [3], 63%; in experiment [4], 58%; in experiment [5], 84%.
